This is an account of results in ChEMBL document CHEMBL1131472, “A1 adenosine receptor antagonists as ligands for positron emission tomography (PET) and single-photon emission tomography (SPET)” (J Med Chem, 1998).

The term Ki denotes the dissociation constant of the complex between target and ligand, obtained from inhibition or displacement. High values mean weaker binding, low ones tighter binding.

In the test the target is T1, Adenosine receptor A1 (Bos taurus, UniProt P28190).
T1 sequence (P28190 whole entry): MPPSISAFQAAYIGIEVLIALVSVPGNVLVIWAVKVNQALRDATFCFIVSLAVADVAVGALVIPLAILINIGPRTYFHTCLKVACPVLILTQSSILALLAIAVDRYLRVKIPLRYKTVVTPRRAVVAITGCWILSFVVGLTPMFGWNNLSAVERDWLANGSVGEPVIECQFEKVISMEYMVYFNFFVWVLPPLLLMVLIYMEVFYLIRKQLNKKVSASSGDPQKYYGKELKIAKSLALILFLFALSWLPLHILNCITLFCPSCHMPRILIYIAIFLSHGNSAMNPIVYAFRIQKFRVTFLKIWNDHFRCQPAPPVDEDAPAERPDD
Put plainly: Displacement of [3H]CPX from Adenosine A1 receptor of bovine brain cerebral cortex membranes. It is filed as tissue-based. The essentials: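 Competition binding at room temperature in 50 mM Tris·HCl, 0.02% CHAPS, pH 7.4. Mixture held 0.2 nM [3H]CPX, 25 µg bovine cerebral cortex membranes and 0.2 U/mL adenosine deaminase. Membranes were added to start binding, and incubation was stopped after 2 h by glass-fibre filtration. Bound radioactivity was counted by liquid scintillation. Nonspecific binding was defined with 10 µM (R)-PIA. Ki came from nonlinear curve fitting as the geometric mean (95% confidence limits) of 3-5 experiments in duplicate.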
For orientation: Displacement assays read how much labelled ligand stays bound in the presence of the test substance.

Several values for one entry are separate records, joined by “and”; a condition that tells them apart may be missing. Equal values may be shown once.

On to `CCCn1c(=O)c2nc(C3CCCC3)[nH]c2n(CCCF)c1=O`, for which affinity was put at a Ki of 0.183 nM.

In the case of `CCCn1c(=O)c2[nH]c(C3CCCC3)nc2n(CC(C)F)c1=O` (stereo unspecified), the Ki turned out to be 0.094 nM. Compared with the last compound, the Ki is about 1.9-fold lower.

With `CCCn1c(=O)n(CCCF)c(=O)c2nc(C3CCCC3)[nH]c21`, the affinity corresponds to a Ki of 0.216 nM.

Take `CCCn1c(=O)n(COCC)c(=O)c2[nH]c(C3CCCC3)nc21`: the Ki is 0.286 nM. The Ki values of the last two compounds are within 1.5-fold of each other.

With `CCCn1c(=O)c2nc(C3CCCC3)[nH]c2n(C/C=C/I)c1=O`, the Ki was found to be 0.237 nM. The Ki values of the last two compounds are within 1.5-fold of each other.

The compound `CCCn1c(=O)c2nc(C3CCCC3)[nH]c2n(C)c1=O` returned a Ki of 0.31 nM.

Compound `CCCn1c(=O)n(C)c(=O)c2[nH]c(C3CCCC3)nc21` gave a Ki of 0.526 nM.

For the compound `CCCn1c(=O)n(CC(C)F)c(=O)c2[nH]c(C3CCCC3)nc21` (stereo unspecified), the Ki stood at 1.23 nM.

In the case of `CCCn1c(=O)[nH]c2nc(C3CCCC3)n(C)c2c1=O`, the Ki is 149 nM.

The compound `CCCn1c(=O)c2nc(C3CCCC3)[nH]c2n(CCOC)c1=O` registered a Ki of 0.493 nM.

As for `CCCn1c(=O)c2[nH]c(C3CCCC3)nc2n(CCC)c1=O` [1,3-DIPROPYL-8-CYCLOPENTYLXANTHINE [DPCPX]], the Ki was 0.155 nM and 0.17 nM.
